In test [1] the test system is HCT-116. Kind of test: Antiproliferative activity against human HCT-116 cells overexpressing DDR1 assessed as inhibition of cell proliferation at 10 uM measured after 72 hrs by MTT assay relative to control. The class given is functional. The method in brief: (§1)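 Adherent cells seeded at 3000–4000 per well, then given compound at 10 μM in 100 μL medium on day two. After 72 h, MTT added for a further 4–5 h and absorbance read at 570 nm. Percent growth inhibition taken from sample absorbance as a ratio to untreated control.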

Test [2] has as its system HCT-116. Kind of test: Antiproliferative activity against human HCT-116 cells overexpressing DDR1 assessed as inhibition of cell proliferation measured after 72 hrs by MTT assay. Type of test: functional, cell-based. As to conditions: HCT-116, 72 h. The method in brief:
(§2)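 Adherent cells seeded at 3000–4000 per well and dosed the next day with a dilution series in 100 μL medium. Exposure 72 h, then MTT incubation 4–5 h and absorbance read at 570 nm. Inhibition expressed as sample/control absorbance ratio; IC50 determined only for compounds giving […] inhibition at 10 μM.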
(Tetrazolium dyes change colour on reduction, which living cells bring about.)

Test [3] concerns MDA-MB-231. Description: Antiproliferative activity against human MDA-MB-231 cells overexpressing DDR1 assessed as inhibition of cell proliferation at 10 uM measured after 72 hrs by MTT assay relative to control. Type of test: functional. The method in brief:
as §1

The target of test [4] is Epithelial discoidin domain-containing receptor 1 (Homo sapiens, UniProt Q08345). Kind of test: Inhibition of DDR1 (unknown origin) using fluorescein-poly GAT as substrate measured after 1 hr by LANCE ULTRA kinase assay. For orientation: TR-FRET usually uses a lanthanide donor and a delayed reading to cut background.
Epithelial discoidin domain-containing receptor 1, sequence (Q08345 whole entry, the tested form may be a part): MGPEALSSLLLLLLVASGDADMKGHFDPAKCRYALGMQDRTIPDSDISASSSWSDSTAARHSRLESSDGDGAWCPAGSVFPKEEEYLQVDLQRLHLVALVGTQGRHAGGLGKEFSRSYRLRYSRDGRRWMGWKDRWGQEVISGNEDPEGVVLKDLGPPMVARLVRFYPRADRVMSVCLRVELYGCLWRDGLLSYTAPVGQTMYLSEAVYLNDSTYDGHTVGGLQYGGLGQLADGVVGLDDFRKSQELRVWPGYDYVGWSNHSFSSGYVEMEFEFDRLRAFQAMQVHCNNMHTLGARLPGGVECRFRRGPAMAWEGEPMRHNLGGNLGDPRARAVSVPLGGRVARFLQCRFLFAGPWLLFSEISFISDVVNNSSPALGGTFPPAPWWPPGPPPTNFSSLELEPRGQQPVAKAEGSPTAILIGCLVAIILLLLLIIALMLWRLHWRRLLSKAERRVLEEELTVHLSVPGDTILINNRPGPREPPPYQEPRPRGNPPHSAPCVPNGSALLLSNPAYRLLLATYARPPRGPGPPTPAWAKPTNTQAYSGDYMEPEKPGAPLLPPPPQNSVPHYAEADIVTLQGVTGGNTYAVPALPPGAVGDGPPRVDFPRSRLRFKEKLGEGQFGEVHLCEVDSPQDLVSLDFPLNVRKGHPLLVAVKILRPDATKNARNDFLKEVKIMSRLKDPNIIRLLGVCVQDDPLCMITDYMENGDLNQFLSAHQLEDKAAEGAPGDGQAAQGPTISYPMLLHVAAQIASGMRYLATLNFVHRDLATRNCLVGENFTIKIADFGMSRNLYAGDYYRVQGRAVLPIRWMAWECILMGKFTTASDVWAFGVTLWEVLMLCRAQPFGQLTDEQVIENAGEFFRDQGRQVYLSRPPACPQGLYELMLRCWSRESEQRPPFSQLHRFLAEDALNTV
Test [5] has as its system MDA-MB-231. Kind of test: Antiproliferative activity against human MDA-MB-231 cells overexpressing DDR1 assessed as inhibition of cell proliferation measured after 72 hrs by MTT assay. The class given is functional, cell-based. The settings on record: MDA-MB-231, 72 h. In a few lines: as §2

For orientation: inhibition means the percentage by which the read-out fell short of the control. One may read the IC50 as the concentration needed to halve the response being measured.

Take `Cc1ccc(NC(=O)c2ccc(CN3CCCC3)cc2)cc1Oc1ccc(-c2n[nH]c3ncnc(N)c23)cc1`: the inhibition at 10 µM in the test on HCT-116 [1] was found to be 100%; in the test on MDA-MB-231 [3], 98.8%. In addition, the 50% inhibitory concentration (IC50) in the test on HCT-116 [2] was determined as 3.04 µM.
As for `Cc1ccc(NC(=O)c2ccc(CN3CCN(C)CC3)cc2)cc1Oc1ccc(-c2n[nH]c3ncnc(N)c23)cc1`, the IC50 in test [4] is 2.69 µM; with HCT-116 [2], over 10 µM. Also, the inhibition at 10 µM with HCT-116 [1] is 26.7%; in the test on MDA-MB-231 [3], 94.5%.
As for `Cc1ccc(NC(=O)c2ccc(CN3CCOCC3)c(C(F)(F)F)c2)cc1Oc1ccc(-c2n[nH]c3ncnc(N)c23)cc1`, the half-inhibitory concentration (IC50) was 0.416 µM in test [4] and over 10 µM in the test with HCT-116 [2]. Moreover, the inhibition at 10 µM with HCT-116 [1] was determined as 20.5%; in the test on MDA-MB-231 [3], 71.3%.
For `CCN1CCN(Cc2ccc(C(=O)Nc3ccc(C)c(Oc4ccc(-c5n[nH]c6ncnc(N)c56)cc4)c3)cc2C(F)(F)F)CC1`, the concentration for half-maximal inhibition (IC50) worked out at 0.07 µM in test [4], 5.48 µM with HCT-116 [2] and 3.85 µM with MDA-MB-231 [5]. Further, the values for the inhibition at 10 µM in the test with HCT-116 [1] and in the test with MDA-MB-231 [3] were 99.7% and 99.3%, respectively.
On to `Cc1ccc(C(=O)Nc2ccc(CN3CCN(C)CC3)c(C(F)(F)F)c2)cc1C#Cc1cnc2ccnn2c1`, for which the IC50 in test [4] amounted to 0.005 µM.
For `Cc1ccc(NC(=O)c2ccc(CN3CCCC3)c(C(F)(F)F)c2)cc1Oc1ccc(-c2n[nH]c3ncnc(N)c23)cc1`, the half-inhibitory concentration (IC50) in test [4] is 1.19 µM; with HCT-116 [2], over 10 µM. For the same compound, the inhibition at 10 µM with HCT-116 [1] turned out to be 34.9%; in the test on MDA-MB-231 [3], 98.5%.
For the compound `CCN1CCN(Cc2ccc(C(=O)Nc3ccc(C)c(Oc4ccc(-c5n[nH]c6ncnc(N)c56)cc4)c3)cc2)CC1`, the inhibition at 10 µM in the test on HCT-116 [1] amounted to 33.6%; in the test on MDA-MB-231 [3], 88.7%. For the same compound, in the test with HCT-116 [2], the IC50 is over 10 µM.
For the compound `Cc1ccc(NC(=O)c2ccc(CN3CCN(C)CC3)c(I)c2)cc1Oc1ccc(-c2n[nH]c3ncnc(N)c23)cc1`, the figures for the concentration for half-maximal inhibition (IC50) (in test [4]; in the test on HCT-116 [2]; in the test with MDA-MB-231 [5]) were 0.131 µM, 4.51 µM and 3.21 µM, respectively. Moreover, the inhibition at 10 µM was 99.7% in the test on HCT-116 [1] and 98.9% in the test on MDA-MB-231 [3].
Turning to `Cc1ccc(NC(=O)c2ccc(CN3CCOCC3)cc2)cc1Oc1ccc(-c2n[nH]c3ncnc(N)c23)cc1`, the inhibition at 10 µM with HCT-116 [1] came to 97.2%; with MDA-MB-231 [3] it was 99%. The figures for the half-maximal inhibitory concentration (IC50) in the test with HCT-116 [2] and in the test with MDA-MB-231 [5] were 4.89 µM and 3.53 µM, respectively.
The corresponding values for `Cc1ccc(NC(=O)c2ccc(CN3CCN(C)CC3)c(Cl)c2)cc1Oc1ccc(-c2n[nH]c3ncnc(N)c23)cc1` are 99.9%, 99.2%, 2.91 µM and 3.83 µM.
As for `Cc1ccc(NC(=O)c2ccc(CN3CCOCC3)c(Br)c2)cc1Oc1ccc(-c2n[nH]c3ncnc(N)c23)cc1`, the half-maximal inhibitory concentration (IC50) was 2.47 µM in test [4] and over 10 µM in the test on HCT-116 [2]. The inhibition at 10 µM turned out to be 35% in the test on HCT-116 [1] and 81.3% in the test with MDA-MB-231 [3].
`Cc1ccc(NC(=O)c2ccc(CN3CCCCC3)c(C(F)(F)F)c2)cc1Oc1ccc(-c2n[nH]c3ncnc(N)c23)cc1`: the IC50 in test [4] is 0.975 µM; with HCT-116 [2] it was over 10 µM; in the test on MDA-MB-231 [5], over 10 µM. The figures for the inhibition at 10 µM in the test on HCT-116 [1] and in the test with MDA-MB-231 [3] were 36.9% and 29.6%, respectively.
For `Cc1ccc(NC(=O)c2ccc(CN3CCC(C)CC3)cc2)cc1Oc1ccc(-c2n[nH]c3ncnc(N)c23)cc1`, the inhibition at 10 µM is 99.9% in the test on HCT-116 [1] and 97.4% in the test on MDA-MB-231 [3]. The 50% inhibitory concentration (IC50) in the test with HCT-116 [2] came to 1.37 µM; in the test with MDA-MB-231 [5], 2.76 µM.
In test [4], `Cc1ccc(NC(=O)c2ccc(CN3CCOCC3)c(Cl)c2)cc1Oc1ccc(-c2n[nH]c3ncnc(N)c23)cc1` displayed an IC50 of 2.17 µM. For the same compound, the results for the inhibition at 10 µM in the test on HCT-116 [1] and in the test with MDA-MB-231 [3] were 58.3% and 96.5%, respectively.
`Cc1cn(-c2cc(NC(=O)c3ccc(C)c(Nc4nccc(-c5cccnc5)n4)c3)cc(C(F)(F)F)c2)cn1` [NILOTINIB]: the figures for the inhibition at 10 µM with HCT-116 [1] and in the test with MDA-MB-231 [3] were 88.1% and 93.6%, respectively. In addition, the IC50 was found to be 5.75 µM with HCT-116 [2] and 7.31 µM with MDA-MB-231 [5].
Take `Cc1ccc(NC(=O)c2cccc(CN3CCN(C)CC3)c2)cc1Oc1ccc(-c2n[nH]c3ncnc(N)c23)cc1`: the IC50 in test [4] was 1.21 µM; in the test with HCT-116 [2] it was 4.47 µM. The values for the inhibition at 10 µM in the test on HCT-116 [1] and in the test with MDA-MB-231 [3] were 99.8% and 99.3%, respectively.
`Cc1ccc(NC(=O)c2ccc(CN3CCN(C)CC3)c(C(F)(F)F)c2)cc1Oc1ccc(-c2n[nH]c3ncnc(N)c23)cc1`: the results for the IC50 (in test [4]; in the test with HCT-116 [2]; in the test on MDA-MB-231 [5]) were 0.044 µM, 4 µM and 3.36 µM, respectively. Also, the figures for the inhibition at 10 µM in the test with HCT-116 [1] and in the test with MDA-MB-231 [3] were 100% and 97.9%, respectively.
For the compound `Cc1ccc(NC(=O)c2ccc(CN3CCOCC3)c(F)c2)cc1Oc1ccc(-c2n[nH]c3ncnc(N)c23)cc1`, the IC50 is 24.4 µM in test [4] and over 10 µM with HCT-116 [2]. In addition, the inhibition at 10 µM in the test on HCT-116 [1] was determined as 11.1%; with MDA-MB-231 [3], 93.1%.
Turning to `CN1CCN(Cc2ccc(C(=O)Nc3cccc(Oc4ccc(-c5n[nH]c6ncnc(N)c56)cc4)c3)cc2C(F)(F)F)CC1`, the values for the IC50 (in test [4]; in the test with HCT-116 [2]; with MDA-MB-231 [5]) were 0.044 µM, 5.96 µM and 4.29 µM, respectively. Besides, the results for the inhibition at 10 µM in the test on HCT-116 [1] and in the test with MDA-MB-231 [3] were 99.8% and 98.2%, respectively.
On to `Cc1ccc(NC(=O)c2ccc(CN3CCC(C)CC3)c(C(F)(F)F)c2)cc1Oc1ccc(-c2n[nH]c3ncnc(N)c23)cc1`, for which the IC50 in test [4] is 2.81 µM; in the test on MDA-MB-231 [5], over 10 µM. The inhibition at 10 µM in the test on HCT-116 [1] is 73.7%; in the test on MDA-MB-231 [3], 42.1%.
`Cc1ccc(NC(=O)c2ccc(CN3CCN(C)CC3)c(Br)c2)cc1Oc1ccc(-c2n[nH]c3ncnc(N)c23)cc1`: the inhibition at 10 µM in the test on HCT-116 [1] turned out to be 99.5%; in the test with MDA-MB-231 [3] it was 100%. In addition, the IC50 in the test on HCT-116 [2] turned out to be 6.56 µM.
With `Cc1ccc(NC(=O)c2ccc(CN3CCCCC3)cc2)cc1Oc1ccc(-c2n[nH]c3ncnc(N)c23)cc1`, the figures for the inhibition at 10 µM in the test on HCT-116 [1] and with MDA-MB-231 [3] were 99.6% and 98.7%, respectively. Further, the IC50 in the test with HCT-116 [2] worked out at 2 µM; with MDA-MB-231 [5], 2.68 µM.
Consider `Cc1ccc(NC(=O)c2ccc(CN3CCN(C)CC3)c(F)c2)cc1Oc1ccc(-c2n[nH]c3ncnc(N)c23)cc1`, for which the inhibition at 10 µM is 73.2% with HCT-116 [1] and 92.1% with MDA-MB-231 [3].

For the origin of these results see ChEMBL document CHEMBL4699659, “Discovery of 4-amino-1H-pyrazolo[3,4-d]pyrimidin derivatives as novel discoidin domain receptor 1 (DDR1) inhibitors” (Bioorg Med Chem, 2021).
